Results collected from several papers.
Each line is one published result; the experiments were not run side by side.
FABP1: Fatty acid-binding protein, liver (FABP1, Homo sapiens, UniProt P07148)
ADRA1A: Alpha-1A adrenergic receptor (ADRA1A, Homo sapiens, UniProt P35348)
MAOA: Amine oxidase [flavin-containing] A (MAOA, Homo sapiens, UniProt P21397)
MAL12: Alpha-glucosidase MAL12 (MAL12, Saccharomyces cerevisiae S288c, UniProt P53341)

| SMILES | target | assay | setting | quantity | value |
| --- | --- | --- | --- | --- | --- |
| O=S(=O)(O)C(F)(F)C(F)(F)C(F)(F)C(F)(F)C(F)(F)C(F)(F)F | FABP1 | ligand displacement, fluorescence | – | Kd | 11.2 µM |
| COc1cc2c3c(c1OC)-c1c(OC)ccc(Cl)c1CC3N(C)CC2 (racemic) | ADRA1A | cell-free assay, radioligand | – | Ki | 0.023 µM |
| CC[C@H](C)[C@H](N)C(=O)N1CCC[C@H]1C(=O)N1CCC[C@H]1C(=O)NCC(=O)N[C@H](C(=O)N1CCC[C@H]1C(=O)N[C@@H](Cc1ccc(O)cc1)C(=O)O)C(C)C | MAOA | enzyme activity, inhibitor, fluorescence | – | IC50 | 829 µM |
| COc1cc(O)cc(/C=C/c2ccc(O)cc2)c1 | MAL12 | enzyme activity, inhibitor, absorbance | pH 6.8 | IC50 | 11.7 µM |
| CCc1ccc(N2C(=O)/C(=C3/C(=O)N(C)c4ccc(Cl)cc43)NC2=S)cc1 | MAL12 | enzyme activity, inhibitor, absorbance | – | IC50 | 128 µM |
| O=C(Nc1ccc([N+](=O)[O-])cc1Cl)c1cc(Cl)ccc1O | FABP1 | ligand displacement, fluorescence | – | Kd | 9.69 µM |
| COc1cc2c3c(c1OC)-c1c(OC)ccc(Br)c1CC3N(C)CC2 (stereo not shown) | ADRA1A | cell-free assay, radioligand | – | Ki | 0.016 µM |
| CC[C@H](C)[C@H](NC(=O)[C@H](C)NC(=O)[C@H](CCC(=O)O)NC(=O)[C@H](Cc1c[nH]cn1)NC(=O)[C@H](CC(C)C)NC(=O)[C@@H](NC(=O)[C@H](Cc1ccccc1)NC(=O)[C@H](CO)NC(=O)[C@@H](NC(=O)[C@H](CC(C)C)NC(=O)[C@H](CC(=O)O)NC(=O)[C@H](CC(C)C)NC(=O)[C@@H]1CCCN1)[C@@H](C)O)C(C)C)C(=O)O | MAOA | enzyme activity, inhibitor, fluorescence | – | IC50 | 73 µM |
| Cc1cc(SC2=C(O)C[C@@](CCc3ccc(N)cc3)(C(C)C)OC2=O)c(C(C)(C)C)cc1CO | FABP1 | ligand displacement, fluorescence | – | Kd | 1.68 µM |
| CCOC(=O)c1ccc(OC(=O)CCCCCN=C(N)N)cc1 | Kallikrein-7 (KLK7, Homo sapiens, UniProt P49862) | enzyme activity, inhibitor | – | IC50 | 15.6 µM |
| COc1cc2c(cc1OC)CN(CCc1ccc(NC(=O)c3cccc4c(=O)c5cccc(OC)c5[nH]c34)cc1)CC2 | ADRA1A | cell-free assay | – | Ki | 0.183 µM |
| CN1C(=S)N(c2ccccc2)C(=O)/C1=C1/C(=O)N(C)c2ccc(Cl)cc21 | MAL12 | enzyme activity, inhibitor, absorbance | – | IC50 | 157 µM |
| O=P(Oc1ccccc1)(Oc1ccccc1)C(NCc1cncc2ccccc12)c1ccc(O)cc1 (stereo not shown) | sn-1-specific diacylglycerol lipase ABHD11 (ABHD11, Homo sapiens, UniProt Q8NFV4) | enzyme activity, inhibitor | lysate | IC50 | 1.9 µM |
